Test results: ChEMBL document CHEMBL4312042, “In Silico Discovery of JMJD6 Inhibitors for Cancer Treatment” (ACS Med Chem Lett, 2019)
pIC50: −log10 of the molar value. One block for each compound: values may come before it. Activity calls are given as the source filed them. The calls are words filed in the database; no cut-off is given here.

How the values were obtained:
[1] = target: T1, Bifunctional arginine demethylase and lysyl-hydroxylase JMJD6 (Homo sapiens, UniProt Q6NYC1); experiment: Inhibition of His-tagged JMJD6 (unknown origin) expressed in Escherichia coli BL21 (DE3) assessed as increase in H4 arginine 3 symmetrical dimethylation (H4R3me2s) content at 10 uM using core histone as substrate preincubated with enzyme for 10 mins followed by incubation with substrate for 1 hr by immunoblotting analysis
Method in brief: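 Purified bacterially expressed JMJD6 incubated with core histones, with or without compound at 10 μM; product analysed by immunoblot for H4R3me2s with total histone H4 probed alongside.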

[2] = target: T1, Bifunctional arginine demethylase and lysyl-hydroxylase JMJD6; experiment: (§1) Inhibition of His-tagged JMJD6 (unknown origin) expressed in Escherichia coli BL21 (DE3) assessed as decrease in demethylase activity by measuring release of formaldehyde using core histone as substrate preincubated with enzyme for 10 mins followed by incubation with substrate for 1 hr measured following 2 hrs incubation with ammonium acetate/acetoacetanilide by fluorescence based analysis
Method in brief: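 Bacterially expressed, purified JMJD6 mixed with core histones, with or without inhibitor across a concentration series; demethylation read as formaldehyde release; IC50 derived from the series; experiment run three times.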

[3] = target: T2, Lysine-specific demethylase 4C (Homo sapiens) (UniProt Q9H3R0); experiment: as §1, with “Flag-tagged KDM4C” for “His-tagged JMJD6”, “formaldehyde” for “decrease in demethylase activity by measuring”, “release” for “release of formaldehyde”
T2 sequence (whole entry): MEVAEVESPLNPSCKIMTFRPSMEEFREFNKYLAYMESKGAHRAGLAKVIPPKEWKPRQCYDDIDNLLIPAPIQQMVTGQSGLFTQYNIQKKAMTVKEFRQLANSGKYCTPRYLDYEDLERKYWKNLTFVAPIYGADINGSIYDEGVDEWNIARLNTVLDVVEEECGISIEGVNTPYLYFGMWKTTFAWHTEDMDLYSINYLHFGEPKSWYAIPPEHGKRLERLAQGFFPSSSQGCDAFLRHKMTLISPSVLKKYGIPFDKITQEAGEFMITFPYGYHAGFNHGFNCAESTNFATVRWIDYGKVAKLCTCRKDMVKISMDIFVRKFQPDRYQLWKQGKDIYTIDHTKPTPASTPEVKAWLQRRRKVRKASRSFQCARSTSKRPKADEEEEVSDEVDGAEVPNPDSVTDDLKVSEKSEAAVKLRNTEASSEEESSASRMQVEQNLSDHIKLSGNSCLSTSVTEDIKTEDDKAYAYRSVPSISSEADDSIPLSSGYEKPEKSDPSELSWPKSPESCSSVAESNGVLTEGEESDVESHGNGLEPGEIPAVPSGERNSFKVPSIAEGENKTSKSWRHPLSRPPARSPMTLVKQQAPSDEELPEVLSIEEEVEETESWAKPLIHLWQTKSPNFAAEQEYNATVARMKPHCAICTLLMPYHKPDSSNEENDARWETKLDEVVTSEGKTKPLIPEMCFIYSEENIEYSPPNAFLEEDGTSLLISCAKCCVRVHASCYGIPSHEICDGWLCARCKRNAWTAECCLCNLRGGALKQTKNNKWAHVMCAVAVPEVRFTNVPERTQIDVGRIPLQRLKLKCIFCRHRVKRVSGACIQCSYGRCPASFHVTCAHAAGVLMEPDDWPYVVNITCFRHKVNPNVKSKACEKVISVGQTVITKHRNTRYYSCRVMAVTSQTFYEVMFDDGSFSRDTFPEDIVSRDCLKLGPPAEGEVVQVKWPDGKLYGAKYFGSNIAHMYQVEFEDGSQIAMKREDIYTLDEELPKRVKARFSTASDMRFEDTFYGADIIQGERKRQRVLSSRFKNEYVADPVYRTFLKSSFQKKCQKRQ

[4] = target: T3, Lysine-specific demethylase 3A (Homo sapiens) (UniProt Q9Y4C1); experiment: as §1, with “Flag-tagged KDM3A” for “His-tagged JMJD6”, “formaldehyde” for “decrease in demethylase activity by measuring”, “release” for “release of formaldehyde”
T3 sequence (whole entry): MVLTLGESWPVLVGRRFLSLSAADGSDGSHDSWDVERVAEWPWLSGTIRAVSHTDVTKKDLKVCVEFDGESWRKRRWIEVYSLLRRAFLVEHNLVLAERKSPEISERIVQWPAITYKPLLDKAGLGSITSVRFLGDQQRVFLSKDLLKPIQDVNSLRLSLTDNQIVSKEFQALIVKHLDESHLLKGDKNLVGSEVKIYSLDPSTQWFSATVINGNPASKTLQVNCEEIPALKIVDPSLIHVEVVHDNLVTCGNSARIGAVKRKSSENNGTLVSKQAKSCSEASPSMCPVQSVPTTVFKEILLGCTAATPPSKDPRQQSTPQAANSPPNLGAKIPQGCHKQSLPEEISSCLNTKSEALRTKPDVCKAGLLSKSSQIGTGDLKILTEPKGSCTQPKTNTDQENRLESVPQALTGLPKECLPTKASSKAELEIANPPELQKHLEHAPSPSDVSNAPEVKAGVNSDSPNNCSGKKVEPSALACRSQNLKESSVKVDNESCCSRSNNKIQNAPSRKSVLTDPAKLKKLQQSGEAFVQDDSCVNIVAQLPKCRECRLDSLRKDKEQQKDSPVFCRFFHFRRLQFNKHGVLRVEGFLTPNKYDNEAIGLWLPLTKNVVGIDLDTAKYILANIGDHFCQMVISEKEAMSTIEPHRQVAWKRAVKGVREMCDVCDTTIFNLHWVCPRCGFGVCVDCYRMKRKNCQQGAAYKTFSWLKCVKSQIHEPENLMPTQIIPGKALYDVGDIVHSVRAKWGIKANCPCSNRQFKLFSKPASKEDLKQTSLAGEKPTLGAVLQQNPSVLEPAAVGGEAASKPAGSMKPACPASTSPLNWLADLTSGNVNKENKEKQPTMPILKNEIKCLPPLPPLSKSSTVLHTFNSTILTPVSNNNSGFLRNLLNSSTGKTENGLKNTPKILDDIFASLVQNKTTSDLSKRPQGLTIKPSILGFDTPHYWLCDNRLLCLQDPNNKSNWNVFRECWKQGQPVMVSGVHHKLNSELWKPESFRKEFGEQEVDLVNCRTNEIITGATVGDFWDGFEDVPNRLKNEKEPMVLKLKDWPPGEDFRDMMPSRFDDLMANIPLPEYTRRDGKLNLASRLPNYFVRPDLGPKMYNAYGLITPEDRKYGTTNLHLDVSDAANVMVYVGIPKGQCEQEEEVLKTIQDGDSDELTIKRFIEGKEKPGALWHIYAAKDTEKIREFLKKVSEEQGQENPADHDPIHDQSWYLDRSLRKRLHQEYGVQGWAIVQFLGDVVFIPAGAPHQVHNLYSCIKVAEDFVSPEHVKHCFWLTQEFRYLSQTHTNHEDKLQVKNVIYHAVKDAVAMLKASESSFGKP

[5] = target: T1, Bifunctional arginine demethylase and lysyl-hydroxylase JMJD6; experiment: Inhibition of JMJD6 in human HeLa cells assessed as increase in HSP70R469me1 level at 10 uM incubated for 6 hrs by immunoblotting analysis; format: cell-based
Method in brief: (§2)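 HeLa cells treated with or without compound at 10 μM for 6 h; lysates immunoblotted for H4R3me2s and HSP70R469me1.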

[6] = target: Histone lysine demethylase PHF8 (Homo sapiens) (UniProt Q9UPP1); experiment: as §1, with “Flag-tagged PHF8” for “His-tagged JMJD6”, “formaldehyde” for “decrease in demethylase activity by measuring”, “release” for “release of formaldehyde”
L02 = experiment: Cytotoxicity in human LO2 cells assessed as reduction in cell proliferation incubated for 72 hrs by CellTiter 96 AQueous one solution cell proliferation assay; format: cell-based; conditions: l02, 72 h
[7] = target: T1, Bifunctional arginine demethylase and lysyl-hydroxylase JMJD6; experiment: Inhibition of JMJD6 in human HeLa cells assessed as H4R3me2S level at 10 uM incubated for 6 hrs by immunoblotting analysis; format: cell-based; method in brief: as §2
[8] = target: Lysine-specific demethylase 5C (Homo sapiens) (UniProt P41229); experiment: as §1, with “Flag-tagged KDM5C” for “His-tagged JMJD6”, “formaldehyde” for “decrease in demethylase activity by measuring”, “release” for “release of formaldehyde”
[9] = target: T1, Bifunctional arginine demethylase and lysyl-hydroxylase JMJD6; experiment: Binding affinity to immobilized His-tagged JMJD6 (unknown origin) expressed in Escherichia coli BL21 (DE3) by biacore-binding assay

Sequence of Histone lysine demethylase PHF8 (Homo sapiens) (Q9UPP1 whole entry): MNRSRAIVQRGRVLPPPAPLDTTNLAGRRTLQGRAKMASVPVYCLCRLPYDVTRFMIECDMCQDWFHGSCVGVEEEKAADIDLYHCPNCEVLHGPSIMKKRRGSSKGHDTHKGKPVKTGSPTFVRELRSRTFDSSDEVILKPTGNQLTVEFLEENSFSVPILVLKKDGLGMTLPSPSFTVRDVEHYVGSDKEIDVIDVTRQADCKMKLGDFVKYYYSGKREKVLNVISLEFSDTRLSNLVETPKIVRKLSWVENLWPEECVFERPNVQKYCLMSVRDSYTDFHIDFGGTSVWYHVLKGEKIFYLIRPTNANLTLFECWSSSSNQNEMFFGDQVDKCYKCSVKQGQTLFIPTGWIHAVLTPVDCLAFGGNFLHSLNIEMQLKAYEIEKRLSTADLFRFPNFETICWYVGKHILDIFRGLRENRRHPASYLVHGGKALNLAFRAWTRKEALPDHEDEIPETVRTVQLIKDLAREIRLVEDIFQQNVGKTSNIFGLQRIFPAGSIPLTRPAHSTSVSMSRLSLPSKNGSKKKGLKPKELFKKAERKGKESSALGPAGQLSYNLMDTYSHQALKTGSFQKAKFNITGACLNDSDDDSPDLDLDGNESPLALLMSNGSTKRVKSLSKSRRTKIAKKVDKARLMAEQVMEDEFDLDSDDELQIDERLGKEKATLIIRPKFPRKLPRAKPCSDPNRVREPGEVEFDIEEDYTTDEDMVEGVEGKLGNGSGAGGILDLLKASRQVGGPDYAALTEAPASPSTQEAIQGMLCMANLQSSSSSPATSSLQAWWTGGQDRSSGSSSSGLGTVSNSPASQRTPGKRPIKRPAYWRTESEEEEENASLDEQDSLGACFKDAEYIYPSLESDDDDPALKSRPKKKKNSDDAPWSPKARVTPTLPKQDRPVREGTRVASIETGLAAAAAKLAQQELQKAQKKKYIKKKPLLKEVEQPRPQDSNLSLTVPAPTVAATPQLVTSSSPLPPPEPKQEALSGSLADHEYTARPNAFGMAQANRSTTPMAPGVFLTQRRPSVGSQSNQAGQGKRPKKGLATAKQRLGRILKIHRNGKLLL
Sequence of Lysine-specific demethylase 5C (Homo sapiens) (P41229 whole entry): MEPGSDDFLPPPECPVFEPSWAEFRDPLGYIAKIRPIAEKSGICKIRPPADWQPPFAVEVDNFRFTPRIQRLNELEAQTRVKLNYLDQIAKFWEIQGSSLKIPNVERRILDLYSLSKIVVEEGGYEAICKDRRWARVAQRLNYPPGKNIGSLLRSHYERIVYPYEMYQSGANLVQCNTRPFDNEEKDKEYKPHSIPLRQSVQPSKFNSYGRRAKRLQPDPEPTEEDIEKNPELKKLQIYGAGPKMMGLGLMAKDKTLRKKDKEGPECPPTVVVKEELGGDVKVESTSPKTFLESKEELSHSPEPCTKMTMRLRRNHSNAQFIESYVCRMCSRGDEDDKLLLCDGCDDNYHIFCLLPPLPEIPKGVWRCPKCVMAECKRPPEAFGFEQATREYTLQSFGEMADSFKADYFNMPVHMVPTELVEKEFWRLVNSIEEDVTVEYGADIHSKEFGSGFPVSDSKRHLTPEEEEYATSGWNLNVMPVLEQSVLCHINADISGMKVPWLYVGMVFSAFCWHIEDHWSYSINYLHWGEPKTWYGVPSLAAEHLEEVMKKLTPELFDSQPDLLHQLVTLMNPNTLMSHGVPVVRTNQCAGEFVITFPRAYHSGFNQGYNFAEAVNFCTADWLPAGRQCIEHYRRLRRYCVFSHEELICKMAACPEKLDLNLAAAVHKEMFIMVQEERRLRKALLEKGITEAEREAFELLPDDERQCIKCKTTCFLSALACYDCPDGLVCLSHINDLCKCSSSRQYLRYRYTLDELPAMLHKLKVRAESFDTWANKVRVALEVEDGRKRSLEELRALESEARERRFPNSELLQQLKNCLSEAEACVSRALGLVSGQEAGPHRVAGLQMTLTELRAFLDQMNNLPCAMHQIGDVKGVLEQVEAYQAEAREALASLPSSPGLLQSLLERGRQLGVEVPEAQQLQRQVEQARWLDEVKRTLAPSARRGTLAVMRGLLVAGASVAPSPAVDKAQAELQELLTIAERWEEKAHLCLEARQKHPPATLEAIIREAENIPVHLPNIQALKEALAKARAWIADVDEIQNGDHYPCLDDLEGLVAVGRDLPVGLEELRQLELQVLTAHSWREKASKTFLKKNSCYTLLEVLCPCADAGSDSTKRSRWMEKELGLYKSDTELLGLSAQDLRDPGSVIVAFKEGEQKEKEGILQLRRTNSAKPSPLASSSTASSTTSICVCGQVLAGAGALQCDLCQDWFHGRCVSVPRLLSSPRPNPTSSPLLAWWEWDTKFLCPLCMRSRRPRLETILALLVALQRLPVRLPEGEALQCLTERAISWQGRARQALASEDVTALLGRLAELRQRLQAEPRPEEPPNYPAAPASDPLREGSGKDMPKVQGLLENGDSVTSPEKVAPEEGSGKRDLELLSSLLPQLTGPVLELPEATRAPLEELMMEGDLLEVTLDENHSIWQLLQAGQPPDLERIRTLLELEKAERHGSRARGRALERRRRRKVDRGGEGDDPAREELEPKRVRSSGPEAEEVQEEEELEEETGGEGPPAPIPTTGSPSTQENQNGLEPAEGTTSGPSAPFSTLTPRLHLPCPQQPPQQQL

Structure (SMILES): COCCN1CCOc2nc3c(C)cccc3cc2C1
- inhibition [1]: Active

- inhibition [1]: Active
Structure (SMILES): CCOC(=O)c1csc(NC(=O)c2cc(C)on2)n1

- pIC50 [2]: 6.66
- inhibition [3]: inactive
- inhibition [4]: inactive
- inhibition [5]: Active
- inhibition [1]: Active
- inhibition [6]: inactive
- inhibition [7]: inactive
- inhibition [8]: inactive
- Activity [9]: Active
Structure (SMILES): Cc1ccc2oc(=O)c(-c3nc4cnccc4[nH]3)cc2c1
- Activity (L02): Non-Toxic

- inhibition [1]: Active
Structure (SMILES): COc1ccc2oc(=O)c(-c3csc(C)n3)cc2c1

- inhibition [1]: Active
Structure (SMILES): COCCn1cc(OC(C)=O)c2c1nc(C)n1c3ccccc3nc21
